According to PubChem BioAssay AID623981 (Broad Institute, 2012):
Values joined by “and” are separate entries in the source; they are usually repeats but may differ in a detail not shown here. Identical values can stand only once. Active and inactive are the calls of the source.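 How the source made its calls: active means compounds lowering growth signal whose fitted half-effect dose is at most twice their top tested dose; inconclusive means flat fit with moderate inhibition, or poor curve fit; inactive means the rest.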

test system: not listed separately; experiment: single-agent growth inhibition of fluconazole-resistant C. albicans, dose response, CaCi-2 strain, dry powder, plate reader, set 3 (AID 623981); settings: C. albicans CaCi-2 growth, Alamar Blue fluorescence, 48 h; at 3 µM (top of the series)
Outline: (§1)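 Assay system: fluconazole-resistant Candida albicans strain CaCi-2; input: inoculum A600 0.00015; buffer or medium: defined RPMI 1640 with MOPS buffer, uridine, glucose, Pen/Strep; incubation: 48 h at 37 °C, humidified, plus 2 h stain; technique: Alamar Blue fluorescence; benchmarks: amphotericin 10 µM as positive control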

SMILES | activity change, negative = inhibition
C/C=C/[C@@H]1[C@H]2C[C@@H](C)CC[C@@H]2C(C)=C[C@H]1C(=O)c1c(O)c(-c2ccc(O)cc2)c[nH]c1=O | 47.9% (inactive)

test system: C. albicans CaCi-2 growth, Alamar Blue fluorescence, 48 h; experiment: as above; settings: not given
Outline: as §1

SMILES | AC50
CC1/C=C/C=C\C=C\C=C\C=C\C=C\C=C\C(O[C@H]2OC(C)C(O)C(N)C2O)CC2OC(O)(CC(O)CC(O)C(O)CCC(O)CC(O)CC(=O)OC(C)C(C)C1O)CC(O)C2C(=O)O (stereo partly drawn) | 92.3 nM
CCOC(=O)N1C(=O)C2(CCCCC2)N(c2ccc(F)cc2)C1=S | 150 nM
CCOC(=O)N1C(=O)C2(CCCCC2)N(c2ccc(Cl)cc2)C1=S | 221 nM
CCOC(=O)N1C(=O)C2(CCCCC2)N(c2ccccc2)C1=S | 697 nM
CCOC(=O)N1C(=O)C2(CCCCC2)N(c2ccc(C#N)cc2)C1=S | 307 nM
CCOC(=O)N1C(=O)C2(CCCCC2)N(c2cccc(C)c2)C1=S | 1260 nM
CCOC(=O)N1C(=O)C2(CCCCC2)N(c2ccc(C)cc2)C1=S | 2740 nM and 3070 nM
